In ChEMBL document CHEMBL3596120, “Discovery of natural alkaloid bouchardatine as a novel inhibitor of adipogenesis/lipogenesis in 3T3-L1 adipocytes” (Bioorg Med Chem, 2015):
Activity calls are given as the source filed them.

Tests used:
3T3-L1 [1] = test: Inhibition of adipogenesis in mouse 3T3L1 cells assessed as reduction in triglyceride content at 25 uM treated on day 6 to 9 by colorimetric assay; format: functional; details: 3T3-L1, 144 h
3T3-L1 [2] = test: Increase in AMPKbeta Ser108 phosphorylation in mouse 3T3L1 cells at 1 to 50 uM after 9 days by Western blot method; format: cell-based
How it was run: (§1)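 Mouse 3T3-L1 cells taken through the differentiation protocol, with compound or DMSO vehicle given from day 0 and renewed at day 3. Cells lysed on ice for 0.5 h in RIPA with PMSF, Na3VO4, NaF and protease inhibitors, then centrifuged at 12,000g. Lysates run on 12% SDS-PAGE and transferred to PVDF. Blots probed overnight at 4 °C and detected with HRP secondary. Bands quantified by optical density against GAPDH. Three independent experiments.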

[3] = Reduction in C/EBPalpha mRNA expression in mouse 3T3L1 cells at 1 to 50 uM after 72 hrs by RT-PCR method; format: functional, cell-based; details: 3T3-L1
[4] = Reduction in SREBP-1c mRNA expression in mouse 3T3L1 cells at 1 to 50 uM after 72 hrs by RT-PCR method; format: functional, cell-based; details: 3T3-L1
How it was run: (§2)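 3T3-L1 preadipocytes grown in DMEM with 10% FBS at 37 °C under 5% CO2. Differentiation starts 2 days post-confluence (day 0) with IBMX, 100 ng/mL dexamethasone and insulin for 3 d, then insulin in 10% FBS/DMEM for 3 d, then basic medium for 3 d. Compound is added on day 0 and renewed at day 3. Vehicle control receives the same volume of DMSO.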

3T3-L1 [5] = test: Inhibition of adipogenesis in mouse 3T3L1 cells assessed as reduction in triglyceride content at 25 uM treated on day 0 to 9 by oil Red-O staining based microscopy; format: functional, cell-based
How it was run: (§3)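 After 3T3-L1 differentiation (IBMX/dexamethasone/insulin induction, insulin, then basal medium), cells were PBS-washed and fixed in 4% formalin for 60 min. Stained with filtered Oil Red O for 30 min at room temperature and imaged at 40× objective. Dye eluted with isopropanol and read at 510 nm. Three independent experiments.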

3T3-L1 [6] = test: Inhibition of adipogenesis in mouse 3T3L1 cells assessed as reduction in triglyceride content at 25 uM treated on day 3 to 6 by oil Red-O staining based microscopy; format: functional, cell-based; how it was run: as §3
[7] = Reduction in SREBP-1c protein expression in mouse 3T3L1 cells at 1 to 50 uM by Western blot method; format: functional, cell-based; details: 3T3-L1; how it was run: as §2
[8] = Reduction in PPARgamma protein expression in mouse 3T3L1 cells at 1 to 50 uM by Western blot method; format: functional, cell-based; details: 3T3-L1; how it was run: as §2
3T3-L1 [9] = test: Inhibition of adipogenesis in mouse 3T3L1 cells assessed as reduction in triglyceride content at 25 uM treated on day 0 to 6 by oil Red-O staining based microscopy; format: functional, cell-based; how it was run: as §3
3T3-L1 [10] = test: Inhibition of adipogenesis in mouse 3T3L1 cells assessed as reduction in triglyceride content at 25 uM by colorimetric assay; format: functional, cell-based
[11] = Cytotoxicity against mouse 3T3L1 cells assessed effect on cell morphology at 1 to 50 uM incubated for 1 to 9 days by microscopy; format: cell-based; details: 3t3-l1, 50 µM
3T3-L1 [12] = test: Inhibition of adipogenesis in mouse 3T3L1 cells assessed as reduction in cell size at 1 to 50 uM by oil Red-O staining based microscopy; format: functional; how it was run: as §3
[13] = Reduction in C/EBPalpha mRNA expression in mouse 3T3L1 cells at 25 uM by RT-PCR method; format: functional, cell-based; details: 3T3-L1, TDE = time-dependent effect
3T3-L1 [14] = test: Inhibition of adipogenesis in mouse 3T3L1 cells assessed as reduction in cell finger ring diameter size at 1 to 50 uM by oil Red-O staining based microscopy; format: functional; how it was run: as §3
[15] = Reduction in FAS protein expression in mouse 3T3L1 cells at 1 to 50 uM after 9 days by Western blot method; format: functional, cell-based; details: 3T3-L1; how it was run: as §2
3T3-L1 [16] = test: Reduction in AMPKalpha2 mRNA expression in mouse 3T3L1 cells at 25 uM after 24 hrs by RT-PCR method; format: functional, cell-based
3T3-L1 [17] = test: Inhibition of adipogenesis in mouse 3T3L1 cells assessed as reduction in triglyceride content at 25 uM treated on day 0 to 3 by oil Red-O staining based microscopy; format: functional, cell-based; how it was run: as §3
[18] = Reduction in SREBP-1c protein expression in mouse 3T3L1 cells at 25 uM after 3 days by Western blot method; format: functional, cell-based; details: 3T3-L1; how it was run: as §2
3T3-L1 [19] = test: Inhibition of adipogenesis in mouse 3T3L1 cells assessed as reduction in triglyceride content at 25 uM treated on day 3 to 9 by oil Red-O staining based microscopy; format: functional, cell-based; how it was run: as §3
[20] = Cytotoxicity against mouse 3T3L1 cells at 1 to 50 uM incubated for 1 to 9 days by LDH assay; format: cell-based; details: 3t3-l1, 50 µM
How it was run: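 3T3-L1 adipocytes seeded at 7 × 10^3 cells/well, then treated 24 h later with DMSO vehicle as control. LDH in media and in cell lysates measured with a commercial kit. Cytotoxicity = LDH released into medium / maximal LDH release × 100. Maximum: […]. Blank: medium without cells.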

HepG2 [21] = test: Cytotoxicity against human HepG2 cells at 1 to 100 uM by MTT assay; format: cell-based; details: hepg2, 100 µM
How it was run: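 HepG2 cells seeded at 7 × 10^3 cells/well. After 24 h, treated with 1, 10, 25, 50 or 100 µM; DMSO vehicle control. After the set time, MTT at 0.5 mg/mL was added for 4 h at 37 °C. Formazan dissolved in DMSO and read at 490 nm. Run in triplicate.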

[22] = Reduction in C/EBPbeta mRNA expression in mouse 3T3L1 cells at 25 uM by RT-PCR method; format: functional, cell-based; details: 3T3-L1, TDE = time-dependent effect; how it was run: as §2
3T3-L1 [23] = test: Induction of cell cycle arrest in mouse 3T3L1 cells assessed as accumulation at S phase at 25 uM after 24 hrs by flow cytometry (reference value: 18%); format: functional
[24] = Reduction in PPARgamma protein expression in mouse 3T3L1 cells at 25 uM after 3 days by Western blot method; format: functional, cell-based; details: 3T3-L1; how it was run: as §2
[25] = Reduction in C/EBPbeta mRNA expression in mouse 3T3L1 cells after 72 hrs by RT-PCR method; format: functional, cell-based; details: 3T3-L1; how it was run: as §2
3T3-L1 [26] = test: Induction of cell cycle arrest in mouse 3T3L1 cells assessed as accumulation at G0/G1 phase at 25 uM after 24 hrs by flow cytometry (reference value: 42%); format: functional
[27] = Reduction in AMPKbeta protein expression in mouse 3T3L1 cells at 1 to 50 uM after 9 days by Western blot method; format: functional, cell-based; details: 3T3-L1; how it was run: as §1
3T3-L1 [28] = test: Induction of cell cycle arrest in mouse 3T3L1 cells assessed as accumulation at G0/G1 phase at 1 to 50 uM after 24 hrs by flow cytometry; format: functional, cell-based
3T3-L1 [29] = test: Reduction in AMPKalpha1 mRNA expression in mouse 3T3L1 cells at 25 uM after 24 hrs by RT-PCR method; format: functional, cell-based
3T3-L1 [30] = test: Induction of cell cycle arrest in mouse 3T3L1 cells assessed as accumulation at G2/M phase at 1 to 50 uM by flow cytometry; format: functional, cell-based
[31] = Reduction in SCD1 protein expression in mouse 3T3L1 cells at 1 to 50 uM after 9 days by Western blot method; format: functional, cell-based; details: 3T3-L1; how it was run: as §2
3T3-L1 [32] = test: Inhibition of adipogenesis in mouse 3T3L1 cells assessed as reduction in triglyceride content at 25 uM treated on day 6 to 9 by oil Red-O staining based microscopy; format: functional, cell-based; how it was run: as §3
3T3-L1 [33] = test: Increase in AMPKalpha Thr172 phosphorylation in mouse 3T3L1 cells at 25 uM after 9 days by Western blot method; format: cell-based; how it was run: as §1
3T3-L1 [34] = test: Inhibition of adipogenesis in mouse 3T3L1 cells assessed as reduction in triglyceride content at 1 to 50 uM by colorimetric assay; format: functional, cell-based
3T3-L1 [35] = test: Inhibition of adipogenesis in mouse 3T3L1 cells assessed as reduction in lipid droplets at 1 to 50 uM by oil Red-O staining based microscopy; format: functional, cell-based; how it was run: as §3
[36] = Reduction in C/EBPalpha protein expression in mouse 3T3L1 cells at 1 to 50 uM by Western blot method; format: functional, cell-based; details: 3T3-L1; how it was run: as §1
HepG2 [37] = test: Inhibition of oleic acid-induced adipogenesis in human HepG2 cells assessed as reduction in triglyceride content by colorimetric assay; format: functional, cell-based
How it was run: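 HepG2 cells loaded with 0.5 mM oleic acid sodium, with or without compound. Lysed in 0.2% Triton X-100 in water and sonicated. TG measured colorimetrically and normalised to cellular protein. Blank: no oleate. Three independent experiments.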

[38] = Reduction in PPARgamma mRNA expression in mouse 3T3L1 cells at 1 to 50 uM after 72 hrs by RT-PCR method; format: functional, cell-based; details: 3T3-L1; how it was run: as §2
[39] = Reduction in AMPKalpha protein expression in mouse 3T3L1 cells at 1 to 50 uM after 9 days by Western blot method; format: functional, cell-based; details: 3T3-L1; how it was run: as §1
[40] = Reduction in C/EBPdelta mRNA expression in mouse 3T3L1 cells at 25 uM by RT-PCR method; format: functional, cell-based; details: 3T3-L1, TDE = time-dependent effect; how it was run: as §2
[41] = Reduction in FAS protein expression in mouse 3T3L1 cells at 25 uM after 9 days by Western blot method; details: 3T3-L1
3T3-L1 [42] = test: Activation of AMPK in mouse 3T3L1 cells assessed as increase in ACC Ser79 phosphorylation at 1 to 50 uM after 9 days by Western blot method; format: cell-based; how it was run: as §1
3T3-L1 [43] = test: Activation of AMPK in mouse 3T3L1 cells assessed as increase in ACC Ser79 phosphorylation at 25 uM after 9 days by Western blot method; format: cell-based; how it was run: as §1
[44] = Reduction in SCD1 protein expression in mouse 3T3L1 cells at 25 uM after 9 days by Western blot method; details: 3T3-L1
3T3-L1 [45] = test: Inhibition of adipogenesis in mouse 3T3L1 cells assessed as reduction in lipid content at 25 uM by colorimetric assay; format: functional
3T3-L1 [46] = test: Increase in AMPKalpha Thr172 phosphorylation in mouse 3T3L1 cells at 1 to 50 uM after 9 days by Western blot method; format: cell-based; how it was run: as §1
[47] = Reduction in ACC protein expression in mouse 3T3L1 cells at 1 to 50 uM after 9 days by Western blot method; format: functional, cell-based; details: 3T3-L1; how it was run: as §1
3T3-L1 [48] = test: Inhibition of adipogenesis in mouse 3T3L1 cells assessed as reduction in triglyceride content at 25 uM treated on day 0 to 3 by colorimetric assay; format: functional; details: 3T3-L1, 0 h
3T3-L1 [49] = test: Induction of cell cycle arrest in mouse 3T3L1 cells assessed as accumulation at G2/M phase at 25 uM after 24 hrs by flow cytometry (reference value: 29%); format: functional
3T3-L1 [50] = test: Inhibition of adipogenesis in mouse 3T3L1 cells assessed as reduction in triglyceride content at 25 uM treated on day 3 to 6 by colorimetric assay; format: functional; details: 3T3-L1, 72 h
[51] = Reduction in C/EBPalpha protein expression in mouse 3T3L1 cells at 25 uM after 3 days by Western blot method; format: functional, cell-based; details: 3T3-L1; how it was run: as §2
[52] = Reduction in C/PPARgamma mRNA expression in mouse 3T3L1 cells at 25 uM by RT-PCR method; format: functional, cell-based; details: 3T3-L1, TDE = time-dependent effect; how it was run: as §2
3T3-L1 [53] = test: Increase in AMPKalpha Thr172 phosphorylation in mouse 3T3L1 cells at 25 uM by Western blot method; format: cell-based; details: TDE = time-dependent effect

O=Cc1c(-c2nc3ccccc3c(=O)[nH]2)[nH]c2ccccc12
50%: inhibition at 25 µM (3T3-L1 [45]) | inhibition at 25 µM (3T3-L1 [48])
57%: Activity (3T3-L1 [49])
30%: inhibition at 25 µM (3T3-L1 [50])
40%: Activity (3T3-L1 [26])
< 10%: inhibition at 25 µM (3T3-L1 [1])
Non-toxic: Activity [11] | Activity [20] | Activity (HepG2 [21])
active: Activity (3T3-L1 [2]) Dose-dependent effect | Activity [3] | Activity [4] | inhibition (3T3-L1 [5]) | inhibition (3T3-L1 [6]) | Activity [7] | Activity [8] | inhibition (3T3-L1 [9]) | Activity (3T3-L1 [10]) | inhibition (3T3-L1 [12]) | Activity [13] tde | inhibition (3T3-L1 [14]) | Activity [15] | Activity (3T3-L1 [16]) | inhibition (3T3-L1 [17]) | Activity [18] | inhibition (3T3-L1 [19]) | Activity [22] tde | Activity [24] | Activity [25] Dose-dependent effect | Activity [27] | Activity (3T3-L1 [28]) Dose-dependent effect | Activity (3T3-L1 [29]) | Activity (3T3-L1 [30]) | Activity [31] | inhibition (3T3-L1 [32]) | Activity (3T3-L1 [33]) | inhibition (3T3-L1 [34]) Dose-dependent effect | inhibition (3T3-L1 [35]) | Activity [36] | inhibition (HepG2 [37]) Dose-dependent effect | Activity [38] | Activity [39] | Activity [40] tde | Activity [41] | Activity (3T3-L1 [42]) | Activity (3T3-L1 [43]) | Activity [44] | Activity (3T3-L1 [46]) Dose-dependent effect | Activity [47] | Activity [51] | Activity [52] tde | Activity (3T3-L1 [53]) tde
5%: Activity (3T3-L1 [23])
